In ChEMBL document CHEMBL1137007, “Synthesis of 4-substituted pyrido[2,3-d]pyrimidin-4(1H)-one as analgesic and anti-inflammatory agents” (Bioorg Med Chem Lett, 2009) one finds Activity and UI data, which are given here for six molecules.

The subject of data set [1] is Rattus norvegicus. The data set can be described thus: Antiinflammatory activity in rat assessed as inhibition of carrageenan-induced paw oedema at 20 mg/kg, po after 3 hrs. The data set is classed as functional. Details: scale not given: the % may be the effect or the level left. The gist of the method:
(§1)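 Rats, six per group, were dosed orally (10 or 20 mg/kg, suspension in 1% carboxymethyl cellulose) before carrageenan paw injection. Paw volume was read by mercury-displacement plethysmography just before and 30 min, 1, 2 and 3 h after carrageenan. %inhibition = 100[1 − (a − x)/(b − y)], with the test group's pre/post volumes set against the vehicle control group's. Reported as mean ± SEM (n = 6) with ANOVA.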
A general note: Carrageenan injected into the paw causes an acute inflammation.

Data set [2] deals with Mus musculus. The data set can be described thus: Analgesic activity in Wister albino mice at 10 mg/kg, po after 1 hr by tail-flick test. (Thermal pain tests record how soon the animal reacts.)
Data set [3] has as its system Rattus norvegicus. Nature of the data set: Antiinflammatory activity in rat assessed as inhibition of carrageenan-induced paw oedema at 20 mg/kg, po after 30 mins. Format: functional. Set-up: scale not given: the % may be the effect or the level left. A digest of the protocol:
as §1

Data set [4] concerns Mus musculus. The data set can be described thus: Analgesic activity in Wister albino mice at 20 mg/kg, po after 30 mins by tail-flick test.
For data set [5], the system named is Rattus norvegicus. Nature of the data set: Antiinflammatory activity in rat assessed as inhibition of carrageenan-induced paw oedema at 10 mg/kg, po after 2 hrs. Format: functional. Set-up: scale not given: the % may be the effect or the level left. The gist of the method:
as §1

Data set [6] has as its system Mus musculus. The data set can be described thus: Analgesic activity in Wister albino mice at 10 mg/kg, po after 3 hrs by tail-flick test.
Data set [7] has as its system Rattus norvegicus. Nature of the data set: Antiinflammatory activity in rat assessed as inhibition of carrageenan-induced paw oedema at 10 mg/kg, po after 3 hrs. The data set is classed as functional. Set-up: scale not given: the % may be the effect or the level left. A digest of the protocol: as §1
Data set [8] relates to Mus musculus. Nature of the data set: Analgesic activity in Wister albino mice at 10 mg/kg, po after 30 mins by tail-flick test.
The subject of data set [9] is Rattus norvegicus. The data set can be described thus: Toxicity in Wistar albino rat assessed as ulcer index at 20 mg/kg, ip administered once daily for 3 days. Format: organism-based. Set-up: dose 20 mg/kg, route intraperitoneal. The conditions noted are these: in vivo, 72 h. A digest of the protocol:
(§2)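 Wistar albino rats of either sex (150–200 g), six per group, housed at 25 °C, 45–55% RH, 12-h light/dark cycle and acclimatized one week. Dosing was intraperitoneal as a suspension in 10% v/v Tween-80, with a vehicle-only control group. Animals were fasted 36 h, then pylorus-ligated (Shay method) on day 4 and sacrificed 4 h later for ulcer index. Values are mean ± SEM (n = 6), analysed by one-way ANOVA.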

The subject of data set [10] is Rattus norvegicus. Nature of the data set: Antiinflammatory activity in rat assessed as inhibition of carrageenan-induced paw oedema at 10 mg/kg, po after 1 hr. The data set is classed as functional. Set-up: scale not given: the % may be the effect or the level left. A digest of the protocol: as §1
In data set [11] the test system is Rattus norvegicus. Nature of the data set: Antiinflammatory activity in rat assessed as inhibition of carrageenan-induced paw oedema at 20 mg/kg, po after 1 hr. The data set is classed as functional. Set-up: scale not given: the % may be the effect or the level left. A digest of the protocol: as §1
Data set [12] relates to Mus musculus. Nature of the data set: Analgesic activity in Wister albino mice at 20 mg/kg, po after 1 hr by tail-flick test.
In data set [13] the test system is Mus musculus. The data set can be described thus: Analgesic activity in Wister albino mice at 20 mg/kg, po after 3 hrs by tail-flick test.
The test system of data set [14] is Mus musculus. The data set can be described thus: Analgesic activity in Wister albino mice at 10 mg/kg, po after 2 hrs by tail-flick test.
Data set [15] has as its system Rattus norvegicus. The data set can be described thus: Antiinflammatory activity in rat assessed as inhibition of carrageenan-induced paw oedema at 10 mg/kg, po after 30 mins. Format: functional. Details: scale not given: the % may be the effect or the level left. A digest of the protocol: as §1
Data set [16] has as its system Rattus norvegicus. The data set can be described thus: Antiinflammatory activity in rat assessed as inhibition of carrageenan-induced paw oedema at 20 mg/kg, po after 2 hrs. Set-up: scale not given: the % may be the effect or the level left. The data set is classed as functional. The gist of the method: as §1
Data set [17] concerns Mus musculus. Nature of the data set: Analgesic activity in Wister albino mice at 20 mg/kg, po after 2 hrs by tail-flick test.
In data set [18] the test system is Mus musculus. The data set can be described thus: Analgesic activity in Wister albino mouse at 20 mg/kg, po after 1 hr by tail-flick test.
The test system of data set [19] is Rattus norvegicus. The data set can be described thus: Toxicity in Wistar albino rat assessed as ulcer index at 200 mg/kg, ip administered once daily for 3 days. Format: organism-based. Set-up: dose 200 mg/kg, route intraperitoneal. The note with it: in vivo, 72 h. A digest of the protocol: as §2

For the molecule `Nc1ncnc2nc3[nH]c(=S)[nH]c(=O)c3c(-c3ccc(N4CCCCC4)cc3)c12`, the Activity with Rattus norvegicus [1] is 39%; in the data set with Mus musculus [2], 49%; with Rattus norvegicus [3], 42%; in the data set on Mus musculus [4], 55%; with Rattus norvegicus [5] it was 40%; in the data set with Mus musculus [6], 32%. In addition, the Activity in the data set with Rattus norvegicus [7] was 32%; in the data set on Mus musculus [8] it was 41%; in the data set with Rattus norvegicus [10] it was 39%; with Rattus norvegicus [11], 45%; in the data set with Mus musculus [12], 57%; in the data set with Mus musculus [13] it was 38%. The Activity was found to be 52% in the data set on Mus musculus [14], 33% in the data set with Rattus norvegicus [15], 48% in the data set with Rattus norvegicus [16] and 59% with Mus musculus [17]. The UI in the data set with Rattus norvegicus [9] worked out at 0.58.

In the case of `N#Cc1c(N)nc2[nH]c(=S)[nH]c(=O)c2c1-c1ccc(N2CCOCC2)cc1`, the Activity in the data set with Rattus norvegicus [1] was determined as 47%; in the data set on Mus musculus [2], 47%; with Rattus norvegicus [3] it was 50%; with Mus musculus [4], 59%; in the data set on Rattus norvegicus [5] it was 50%; with Mus musculus [6], 31%. In addition, the Activity was 36% with Rattus norvegicus [7]; 45% in the data set with Mus musculus [8]; 48% in the data set on Rattus norvegicus [10]; 61% in the data set on Rattus norvegicus [11]; 63% in the data set on Mus musculus [12]; 43% in the data set on Mus musculus [13]. The Activity came to 53% in the data set with Mus musculus [14], 41% with Rattus norvegicus [15], 63% with Rattus norvegicus [16] and 66% with Mus musculus [17]. In the data set with Rattus norvegicus [9], the UI is reported as 0.54.

Consider `CN1CCN(c2ccc(-c3c(C#N)c(N)nc4[nH]c(=S)[nH]c(=O)c34)cc2)CC1`, for which the Activity is recorded as 37% in the data set with Rattus norvegicus [1]; 60% with Mus musculus [2]; 48% in the data set with Rattus norvegicus [3]; 67% with Mus musculus [4]; 46% in the data set on Rattus norvegicus [5]; 44% in the data set with Mus musculus [6]. In addition, the Activity in the data set on Rattus norvegicus [7] was 31%; in the data set on Mus musculus [8] it was 53%; in the data set on Rattus norvegicus [10] it was 40%; in the data set on Rattus norvegicus [11] it was 55%; with Mus musculus [12], 68%; with Mus musculus [13], 52%. Further, the Activity with Mus musculus [14] worked out at 64%; in the data set on Rattus norvegicus [15] it was 39%; in the data set with Rattus norvegicus [16] it was 60%; in the data set with Mus musculus [17], 72%. Besides, the UI in the data set on Rattus norvegicus [9] was 0.51.

`N#Cc1c(N)nc2[nH]c(=S)[nH]c(=O)c2c1-c1ccc(N2CCCCC2)cc1`: the Activity worked out at 36% in the data set with Rattus norvegicus [1]; 51% in the data set with Mus musculus [2]; 45% in the data set with Rattus norvegicus [3]; 63% in the data set with Mus musculus [4]; 45% in the data set on Rattus norvegicus [5]; 39% in the data set on Mus musculus [6]. The Activity in the data set with Rattus norvegicus [7] is reported as 29%; in the data set with Mus musculus [8], 46%; in the data set on Mus musculus [18], 64%; with Rattus norvegicus [10], 37%; in the data set on Rattus norvegicus [11], 49%; in the data set with Mus musculus [13] it was 47%. Further, the Activity in the data set on Mus musculus [14] came to 55%; in the data set on Rattus norvegicus [15], 35%; with Rattus norvegicus [16] it was 51%; in the data set on Mus musculus [17], 69%. In the data set on Rattus norvegicus [9], the UI is given as 0.58.

For the molecule `CC(=O)Oc1ccccc1C(=O)O` [ASPIRIN], the UI in the data set with Rattus norvegicus [19] came to 1.73.

`O=C([O-])Cc1ccccc1Nc1c(Cl)cccc1Cl.[Na+]` [DICLOFENAC SODIUM]: the Activity is given as 42% in the data set on Rattus norvegicus [1]; 43% in the data set with Mus musculus [2]; 45% in the data set with Rattus norvegicus [3]; 46% in the data set with Mus musculus [4]; 39% in the data set with Rattus norvegicus [5]; 33% in the data set with Mus musculus [6]. Also, the Activity in the data set on Rattus norvegicus [7] is given as 33%; with Mus musculus [8] it was 37%; in the data set with Rattus norvegicus [10] it was 38%; in the data set with Rattus norvegicus [11] it was 52%; with Mus musculus [12], 55%; in the data set on Mus musculus [13] it was 39%. In addition, the Activity with Mus musculus [14] came out at 45%; in the data set on Rattus norvegicus [15], 32%; with Rattus norvegicus [16], 60%; in the data set with Mus musculus [17], 62%. Besides, the UI with Rattus norvegicus [9] stood at 1.65.
